Converted amounts (≈) assume the structure as drawn.
Columns and labels:
[1] = biological target: T1, 4,4'-diapophytoene desaturase (4,4'-diaponeurosporene-forming) (Staphylococcus aureus (strain Newman), UniProt O07855); assay: Inhibition of diapophytoene desaturase in Staphylococcus aureus Newman assessed as reduction in staphyloxanthin pigment formation after 48 hrs by spectrophotometry; parameters: species or system Staphylococcus aureus subsp. aureus str. Newman
T1 sequence (O07855 whole entry): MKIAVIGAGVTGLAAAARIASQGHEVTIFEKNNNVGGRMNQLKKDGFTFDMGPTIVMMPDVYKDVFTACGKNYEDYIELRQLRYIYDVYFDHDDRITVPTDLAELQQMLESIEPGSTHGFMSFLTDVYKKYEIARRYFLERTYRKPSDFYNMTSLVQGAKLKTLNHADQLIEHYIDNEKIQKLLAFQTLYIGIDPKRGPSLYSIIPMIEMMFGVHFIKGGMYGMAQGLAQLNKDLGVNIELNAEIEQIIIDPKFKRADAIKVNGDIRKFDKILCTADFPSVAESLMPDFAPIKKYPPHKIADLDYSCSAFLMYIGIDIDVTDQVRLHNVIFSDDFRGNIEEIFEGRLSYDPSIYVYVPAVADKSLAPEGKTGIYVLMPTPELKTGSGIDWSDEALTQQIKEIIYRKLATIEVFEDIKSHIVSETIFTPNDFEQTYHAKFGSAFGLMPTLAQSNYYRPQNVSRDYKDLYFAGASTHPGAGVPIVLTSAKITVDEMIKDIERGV

[2] = Aqueous solubility of the compound in water after 24 hrs by HPLC method; type: physicochemical
Summary of the method: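 Excess solid stirred in pure water for 24 h, then filtered. Filtrate analysed by HPLC (10 µL injection). Concentration read against a calibration curve of peak area versus concentration, built from methanol solutions at 50–800 µg/mL.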

[3] = biological target: T1, 4,4'-diapophytoene desaturase (4,4'-diaponeurosporene-forming); assay: Inhibition of 6x-His-tagged Staphylococcus aureus diapophytoene desaturase expressed in Escherichia coli BL21 (DE3) using diapophytoene substrate after overnight incubation
Trichophyton verrucosum = assay: Antifungal activity against naftifine-sensitive Trichophyton verrucosum after 7 days by serial dilution method; type: functional
Summary of the method: (§1)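 Broth serial dilution in 96-well plates per NCCLS recommendations. Medium: RPMI 1640 buffered with 0.165 M MOPS. Fungi were ATCC strains or clinical isolates.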

Trichophyton rubrum = assay: Antifungal activity against naftifine-sensitive Trichophyton rubrum after 7 days by serial dilution method; type: functional; summary of the method: as §1
Nannizzia gypsea = assay: Antifungal activity against naftifine-sensitive Microsporum gypseum after 7 days by serial dilution method; type: functional; summary of the method: as §1
[4] = test system: Trichophyton mentagrophytes; assay: Antifungal activity against naftifine-sensitive Trichophyton mentagrophytes after 7 days by serial dilution method; type: functional; summary of the method: as §1

SMILES: CN(C/C=C/c1cccc([N+](=O)[O-])c1)Cc1ccc2c(c1)CCCCC2
- IC50 [1]: > 1000 nM

SMILES: C(=C\c1ccccc1)/CNCc1ccc2c(c1)CCCCC2
- IC50 [1]: > 10000 nM

SMILES: CN(C/C=C/c1ccccc1F)Cc1ccc2c(c1)CCCCC2
- IC50 [1]: 246 nM

SMILES: CN(C/C=C/c1ccc(Cl)cc1)Cc1ccc2c(c1)CCCC2
- IC50 [1]: 12.8 nM

SMILES: C/C=C/CN(C)Cc1ccc2c(c1)CCCCC2
- IC50 [1]: > 50000 nM

SMILES: CCN(C/C=C/c1ccccc1)Cc1ccc2c(c1)CCCCC2
- IC50 [1]: > 1250 nM

SMILES: CN(C/C=C/c1ccc(Br)cc1)Cc1ccc2c(c1)CCCC2.Cl
- solubility at 24 h [2]: 2100 µg/mL
- IC50 [1]: 1.3 nM
- IC50 [3]: 450 nM

SMILES: CN(CC#Cc1ccccc1)Cc1ccc2c(c1)CCCCC2
- IC50 [1]: > 1250 nM

SMILES: CN(C/C=C/C1CCCCC1)Cc1ccc2c(c1)CCCCC2
- IC50 [1]: > 10000 nM

SMILES: CN(C/C=C/c1ccccc1)Cc1cccc2c1CCCCC2
- IC50 [1]: > 10000 nM

SMILES: OC(Cn1cncn1)(Cn1cncn1)c1ccc(F)cc1F [FLUCONAZOLE]
- MIC=<80 (Trichophyton verrucosum): 2 µg/mL (≈ 6.53 µM)
- MIC=<80 (Trichophyton rubrum): 1 µg/mL (≈ 3.27 µM)
- MIC=<80 (Nannizzia gypsea): 8 µg/mL (≈ 26.1 µM)
- MIC=<80 [4]: 2 µg/mL (≈ 6.53 µM)

SMILES: C/C(=C\c1ccccc1)CN(C)Cc1ccc2c(c1)CCCCC2
- IC50 [1]: > 10000 nM

SMILES: CN(CCCc1ccccc1)Cc1ccc2c(c1)CCCCC2
- IC50 [1]: > 10000 nM

SMILES: CC(=O)N1CCN(c2ccc(OCC3COC(Cn4ccnc4)(c4ccc(Cl)cc4Cl)O3)cc2)CC1 (stereo not given) [KETOCONAZOLE]
- MIC=<80 (Trichophyton verrucosum): 0.0625 µg/mL (≈ 0.118 µM)
- MIC=<80 (Trichophyton rubrum): 0.5 µg/mL (≈ 0.941 µM)
- MIC=<80 (Nannizzia gypsea): 2 µg/mL (≈ 3.76 µM)
- MIC=<80 [4]: 0.0625 µg/mL (≈ 0.118 µM)

SMILES: CN(C/C=C/c1ccccc1)Cc1ccc2c(c1)CCC2
- IC50 [1]: 808 nM

SMILES: C[C@@H](c1ncncc1F)[C@](O)(Cn1cncn1)c1ccc(F)cc1F [VORICONAZOLE]
- MIC=<80 (Trichophyton verrucosum): 0.03125 µg/mL (≈ 0.0895 µM)
- MIC=<80 (Trichophyton rubrum): 0.03125 µg/mL (≈ 0.0895 µM)
- MIC=<80 (Nannizzia gypsea): 0.25 µg/mL (≈ 0.716 µM)
- MIC=<80 [4]: 0.03125 µg/mL (≈ 0.0895 µM)

SMILES: CN(C/C=C/c1ccc(Cl)cc1)Cc1ccc2c(c1)CCCCC2
- IC50 [1]: 8.8 nM

SMILES: CN(C/C=C/c1ccccc1)Cc1cccc2c1CCC2
- IC50 [1]: > 2500 nM

SMILES: CN(C/C=C/Cc1ccccc1)Cc1ccc2c(c1)CCCCC2
- IC50 [1]: > 10000 nM
